Laboratory results taken from ChEMBL document CHEMBL1134591, “N-Aryl sulfonyl homocysteine hydroxamate inhibitors of matrix metalloproteinases: further probing of the S(1), S(1)', and S(2)' pockets” (J Med Chem, 2001).

Key:
Stromelysin-1 = Stromelysin-1 (Homo sapiens, UniProt P08254); assay: In vitro inhibitory activity against matrix metalloprotease-3
Method in brief: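 MMP-3 activated with APMA (4-aminophenylmercuric acetate); cleavage of quenched fluorogenic substrate (7-methoxycoumarin-4-yl)-Arg-Pro-Lys-Pro-Tyr-Ala-Nva-Trp-Met-Lys(Dnp)-NH₂ at the Ala–Nva bond monitored; IC50 (nM) derived.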

[1] = biological target: Matrix metalloproteinase-9 (Homo sapiens, UniProt P14780); assay: In vitro inhibition of human matrix metalloprotease-9
Method in brief: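 APMA-activated enzyme, fluorogenic quenched peptide substrate Dnp-Pro-Cha-Gly-Cys(Me)-His-Ala-Lys(Nma)-NH₂, cleaved between Gly and Cys; inhibition read as substrate cleavage, reported as IC50 (nM).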

Interstitial collagenase = biological target: T1, Interstitial collagenase (Homo sapiens, UniProt P03956); assay: In vitro inhibition of human matrix metalloprotease-1
T1 sequence (P03956 whole entry): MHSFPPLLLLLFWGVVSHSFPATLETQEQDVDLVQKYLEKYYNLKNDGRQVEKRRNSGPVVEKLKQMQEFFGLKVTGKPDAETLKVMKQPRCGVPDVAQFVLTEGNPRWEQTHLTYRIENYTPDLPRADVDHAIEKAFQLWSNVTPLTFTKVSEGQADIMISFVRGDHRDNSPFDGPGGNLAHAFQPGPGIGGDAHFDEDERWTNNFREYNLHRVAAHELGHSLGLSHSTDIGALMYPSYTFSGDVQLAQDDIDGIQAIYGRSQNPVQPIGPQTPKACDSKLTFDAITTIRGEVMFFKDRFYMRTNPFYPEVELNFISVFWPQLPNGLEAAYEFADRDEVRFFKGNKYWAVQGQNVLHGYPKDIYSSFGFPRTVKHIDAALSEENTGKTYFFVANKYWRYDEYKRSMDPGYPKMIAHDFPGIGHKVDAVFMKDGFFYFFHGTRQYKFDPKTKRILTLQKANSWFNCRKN

Collagenase 3 = Collagenase 3 (Homo sapiens, UniProt P45452); assay: In vitro inhibition of human matrix metalloprotease-13
[2] = biological target: 72 kDa type IV collagenase (Homo sapiens, UniProt P08253); assay: In vitro inhibition of human matrix metalloprotease-2
Sequence of 72 kDa type IV collagenase (P08253 whole entry): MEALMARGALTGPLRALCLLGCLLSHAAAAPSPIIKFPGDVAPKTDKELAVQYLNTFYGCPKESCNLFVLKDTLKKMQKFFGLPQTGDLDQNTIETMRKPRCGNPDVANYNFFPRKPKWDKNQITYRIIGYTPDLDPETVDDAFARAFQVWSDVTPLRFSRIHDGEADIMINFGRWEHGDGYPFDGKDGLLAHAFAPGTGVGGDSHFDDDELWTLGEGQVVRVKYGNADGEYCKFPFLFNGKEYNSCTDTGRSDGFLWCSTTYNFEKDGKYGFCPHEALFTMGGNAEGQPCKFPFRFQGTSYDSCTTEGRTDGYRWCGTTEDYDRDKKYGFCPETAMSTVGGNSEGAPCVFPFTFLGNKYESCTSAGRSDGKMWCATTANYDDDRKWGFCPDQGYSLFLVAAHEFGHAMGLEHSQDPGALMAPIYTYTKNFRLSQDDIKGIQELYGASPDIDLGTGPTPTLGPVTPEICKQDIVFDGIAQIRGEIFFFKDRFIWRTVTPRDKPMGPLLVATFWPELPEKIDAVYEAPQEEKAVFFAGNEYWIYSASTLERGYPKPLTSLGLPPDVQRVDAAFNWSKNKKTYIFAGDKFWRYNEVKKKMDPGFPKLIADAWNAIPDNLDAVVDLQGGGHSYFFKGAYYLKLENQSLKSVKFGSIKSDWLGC

Sequence of Matrix metalloproteinase-9 (P14780 whole entry): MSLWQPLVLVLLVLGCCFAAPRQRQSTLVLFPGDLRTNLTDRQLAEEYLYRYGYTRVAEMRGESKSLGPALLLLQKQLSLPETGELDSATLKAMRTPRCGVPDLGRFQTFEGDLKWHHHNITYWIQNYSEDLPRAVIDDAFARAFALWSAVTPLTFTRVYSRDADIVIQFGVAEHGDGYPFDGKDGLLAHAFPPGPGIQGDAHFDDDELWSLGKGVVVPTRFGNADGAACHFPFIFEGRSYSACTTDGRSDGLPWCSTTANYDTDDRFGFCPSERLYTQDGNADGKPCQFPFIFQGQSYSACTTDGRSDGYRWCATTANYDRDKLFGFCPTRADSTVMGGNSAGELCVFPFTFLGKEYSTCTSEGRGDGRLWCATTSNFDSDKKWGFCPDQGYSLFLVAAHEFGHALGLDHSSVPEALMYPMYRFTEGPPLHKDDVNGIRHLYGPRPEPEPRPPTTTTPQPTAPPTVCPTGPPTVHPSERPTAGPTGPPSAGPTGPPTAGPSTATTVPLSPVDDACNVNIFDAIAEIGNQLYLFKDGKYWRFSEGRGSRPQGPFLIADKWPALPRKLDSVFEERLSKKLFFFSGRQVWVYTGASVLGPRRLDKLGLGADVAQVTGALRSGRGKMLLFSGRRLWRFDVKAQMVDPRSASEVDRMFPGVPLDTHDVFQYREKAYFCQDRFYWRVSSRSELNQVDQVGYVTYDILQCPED
Sequence of Stromelysin-1 (P08254 whole entry): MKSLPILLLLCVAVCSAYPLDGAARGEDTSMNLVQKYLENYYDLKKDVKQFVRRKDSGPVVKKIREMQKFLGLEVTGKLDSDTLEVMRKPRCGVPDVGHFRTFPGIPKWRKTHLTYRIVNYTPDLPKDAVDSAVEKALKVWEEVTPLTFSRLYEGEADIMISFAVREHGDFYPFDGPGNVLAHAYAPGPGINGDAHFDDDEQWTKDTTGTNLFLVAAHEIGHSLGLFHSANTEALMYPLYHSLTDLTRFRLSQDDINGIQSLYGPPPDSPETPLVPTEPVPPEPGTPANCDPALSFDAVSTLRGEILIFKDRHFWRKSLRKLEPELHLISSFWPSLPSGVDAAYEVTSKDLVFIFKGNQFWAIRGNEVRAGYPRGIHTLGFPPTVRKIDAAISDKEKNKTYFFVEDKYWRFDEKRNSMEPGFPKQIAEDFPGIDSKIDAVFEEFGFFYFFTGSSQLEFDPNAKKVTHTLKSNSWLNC

SMILES	IC50 (Stromelysin-1)	IC50 [1]	IC50 (Interstitial collagenase)	IC50 (Collagenase 3)	IC50 [2]
COc1ccc(CNC(=O)CN(C(CCSCc2ccccc2)C(=O)NO)S(=O)(=O)c2ccc(OC)cc2)cc1 (centres undefined)	0.9 nM	0.2 nM	19 nM	0.7 nM	0.7 nM
COc1ccc(S(=O)(=O)N(CC(C)C)C(CCSCc2c(F)c(F)c(F)c(F)c2F)C(=O)NO)cc1 (centres undefined)	705 nM	149 nM	–	407 nM	1810 nM
COc1ccc(S(=O)(=O)N(CC(C)C)C(CCSCc2ccc(-c3ccccc3)cc2)C(=O)NO)cc1 (centres undefined)	20 nM	0.2 nM	–	–	30 nM
COc1ccc(S(=O)(=O)N(CC(=O)NC2CCCCC2)C(CCSCc2ccccc2)C(=O)NO)cc1 (centres undefined)	1.6 nM	0.2 nM	16 nM	0.8 nM	1 nM
COc1ccc(S(=O)(=O)N(CC(=O)NCc2ccccc2)C(CCSCc2ccccc2)C(=O)NO)cc1 (centres undefined)	1.6 nM	0.2 nM	51 nM	0.5 nM	0.7 nM
COc1ccc(S(=O)(=O)N(CC(C)C)C(CCS(=O)(=O)Cc2ccccc2)C(=O)NO)cc1 (centres undefined)	10.3 nM	0.9 nM	396 nM	11.8 nM	4.22 nM
COc1ccc(S(=O)(=O)N(CC(C)C)C(CCSCc2ccccc2)C(=O)NO)cc1 (centres undefined)	0.7 nM	< 0.1 nM	104 nM	12 nM	0.7 nM
CC(C)CN(C(CCSCc1ccccc1)C(=O)NO)S(=O)(=O)c1ccc(Oc2ccccc2)cc1 (centres undefined)	4.2 nM	0.5 nM	–	3.2 nM	1.6 nM
COc1ccc(S(=O)(=O)N(CC(C)C)C(CCSCc2ccc(OCc3ccccc3)cc2)C(=O)NO)cc1 (centres undefined)	29 nM	8 nM	–	–	–
CCC(C(=O)NO)N(CC(C)C)S(=O)(=O)c1ccc(OC)cc1 (centres undefined)	45 nM	7 nM	384 nM	96 nM	53 nM
COc1ccc(S(=O)(=O)N(CC(C)C)C(CCSCc2cccc(OC)c2)C(=O)NO)cc1 (centres undefined)	5.7 nM	3.2 nM	297 nM	5.3 nM	3.78 nM
COc1ccc(S(=O)(=O)N(CC(=O)NC(c2ccccn2)c2ccccn2)C(CCSCc2ccccc2)C(=O)NO)cc1 (centres undefined)	1.1 nM	0.2 nM	39 nM	0.4 nM	0.4 nM
COc1ccc(S(=O)(=O)N(CC(=O)N2CCOCC2)C(CCSCc2ccccc2)C(=O)NO)cc1 (centres undefined)	195 nM	29 nM	532 nM	23 nM	16 nM
COc1ccc(S(=O)(=O)N(CC(C)C)C(CCSCc2cccnc2)C(=O)NO)cc1 (centres undefined)	6.2 nM	3 nM	126 nM	16.2 nM	6.3 nM
COc1ccc(S(=O)(=O)N(CC(=O)NCc2cccnc2)C(CCSCc2ccccc2)C(=O)NO)cc1 (centres undefined)	2.2 nM	0.2 nM	–	1.1 nM	1.2 nM
CC(C)CN(C(CCSCc1ccccc1)C(=O)NO)S(=O)(=O)c1ccc(Br)cc1 (centres undefined)	15.1 nM	4.3 nM	164 nM	14 nM	16 nM
CC(C)CN(C(CCSCc1ccccc1)C(=O)NO)S(=O)(=O)c1ccc(-c2ccccc2)cc1 (centres undefined)	90 nM	2.5 nM	–	3.8 nM	4.1 nM
COc1ccc(S(=O)(=O)N(CC(C)C)C(CCSCc2ccsc2)C(=O)NO)cc1 (centres undefined)	5.4 nM	1 nM	188 nM	5.1 nM	3.2 nM
COc1ccc(S(=O)(=O)N(CC(=O)NC(C2CCCCC2)C2CCCCC2)C(CCSCc2ccccc2)C(=O)NO)cc1 (centres undefined)	–	1.88 nM	–	–	8.82 nM
COc1ccc(S(=O)(=O)N(CC(=O)NCC2CCCCC2)C(CCSCc2ccccc2)C(=O)NO)cc1 (centres undefined)	–	0.01 nM	–	–	0.3 nM
COc1ccc(S(=O)(=O)N(CC(=O)NCc2cc(OC)cc(OC)c2)C(CCSCc2ccccc2)C(=O)NO)cc1 (centres undefined)	4.7 nM	0.6 nM	36 nM	2.3 nM	1.6 nM
COc1ccc(S(=O)(=O)N(CC(=O)NC(c2ccccc2)c2ccccc2)C(CCSCc2ccccc2)C(=O)NO)cc1 (centres undefined)	3.7 nM	0.5 nM	–	4.5 nM	2.3 nM
COc1ccc(S(=O)(=O)N(CC(=O)NCc2c(OC)cc(OC)cc2OC)C(CCSCc2ccccc2)C(=O)NO)cc1 (centres undefined)	2.5 nM	0.3 nM	49 nM	1.6 nM	1.2 nM
